{"data": "Results gathered from unrelated publications", "DPP9": "Dipeptidyl peptidase 9 (DPP9, Homo sapiens, UniProt Q86TI2)", "Oprd1": "Delta-type opioid receptor (Oprd1, Rattus norvegicus, UniProt P33533)", "MAP4K1": "Mitogen-activated protein kinase kinase kinase kinase 1 (MAP4K1, Homo sapiens, UniProt Q92918)"}
{"Compound": "N#Cc1ccc(NCCNCC(=O)N2N=CCC2C#N)nc1 (stereo not drawn)", "target": "DPP9", "test": "enzyme activity, inhibitor", "setting": "10 µM", "measurement": "inhibition", "value": "87%"}
{"Compound": "CC[C@@H](C)[C@@H]1CN([C@@H](CC2CCCCC2)CN2CCC[C@H]2CN2CCNC[C@@H]2CO)CCN1CCC12CC3CC(CC(C3)C1)C2", "target": "Oprd1", "test": "ligand displacement, radioligand", "setting": "0.5 µM, 2 h, pH 7.5, cell membranes", "measurement": "remaining binding", "value": "90%"}
{"Compound": "CN1CCN(c2ccc(Nc3nccc(-c4ccccc4)n3)cc2C(F)(F)F)CC1", "target": "Cyclin-dependent kinase 2 homolog (CRK2, Plasmodium falciparum, UniProt P61075)", "test": "cell-free assay", "setting": "10 µM", "measurement": "remaining signal", "value": "100%"}
{"Compound": "COc1ncccc1-c1cnn2ccc(N3CCN(C(=O)OC(C)C)CC3)nc12", "target": "Serine/threonine-protein kinase TNNI3K (TNNI3K, Homo sapiens, UniProt Q59H18)", "test": "binding, competition with immobilised ligand", "setting": "1 µM", "measurement": "remaining binding", "value": "60%"}
{"Compound": "CCN(CC)CCCC[C@H](NC(=O)[C@H](CC(C)C)NC(=O)[C@H](C)NC(=O)[C@H](Cc1ccccc1)NC(=O)c1ccc(C(C)(C)C)cc1)C(=O)N[C@@H](CO)C(=O)OC", "target": "5-hydroxytryptamine receptor 7 (HTR7, Homo sapiens, UniProt P34969)", "test": "ligand displacement, radioligand", "setting": "10 µM", "measurement": "remaining binding", "value": "92.2%"}
{"Compound": "Nc1ncc(-c2nc(N3CCOCC3)nc(N3CCOCC3)n2)c(C(F)F)n1", "target": "Cyclin-dependent kinase 8 (CDK8, Homo sapiens, UniProt P49336)", "test": "binding, competition with immobilised ligand", "setting": "10 µM", "measurement": "remaining binding", "value": "100%"}
{"Compound": "N=C(N)c1ccc2cc(OC(=O)c3ccc(N=C(N)N)cc3)ccc2c1", "target": "DPP9", "test": "enzyme activity, inhibitor", "setting": "10 µM", "measurement": "inhibition", "value": "13%"}
{"Compound": "OC[C@H]1CNCCN1C[C@@H]1CCCN1C[C@H](CC1CCCCC1)N1CCN(CCc2ccc(Cl)c(Cl)c2)[C@H](Cc2ccc(O)cc2)C1", "target": "Oprd1", "test": "ligand displacement, radioligand", "setting": "0.5 µM, 2 h, pH 7.5, cell membranes", "measurement": "remaining binding", "value": "88%"}
{"Compound": "CN(C(=O)[C@H](Cc1ccccc1)NC(=O)[C@@H](NC(=O)OCc1ccccc1)C(C)(C)C)N(C#N)CCC(N)=O", "target": "Cathepsin B (CTSB, Homo sapiens, UniProt P07858)", "test": "enzyme activity, inhibitor", "measurement": "kon", "value": "7020 M⁻¹ s⁻¹"}
{"Compound": "CCCC[C@H]1CNCCN1C[C@@H]1CCCN1C[C@@H](Cc1ccc2ccccc2c1)N1CCN(CCC23CC4CC(CC(C4)C2)C3)[C@H]([C@@H](C)O)C1", "target": "Oprd1", "test": "ligand displacement, radioligand", "setting": "0.5 µM, 2 h, pH 7.5, cell membranes", "measurement": "remaining binding", "value": "87.3%"}
{"Compound": "Cc1nn(C)cc1-c1nc2c(N3CCN(Cc4ccc(Cl)cc4)CC3)c(Cl)cnc2[nH]1", "target": "MAP4K1", "test": "binding, competition with immobilised ligand", "setting": "1 µM", "measurement": "remaining binding", "value": "74%"}
{"Compound": "CC[C@@H](C)[C@@H]1CN([C@H](Cc2ccc3ccccc3c2)CN2CCC[C@H]2CN2CCNC[C@@H]2CO)CCN1CCc1ccc(Cl)c(Cl)c1", "target": "Oprd1", "test": "ligand displacement, radioligand", "setting": "0.5 µM, 2 h, pH 7.5, cell membranes", "measurement": "remaining binding", "value": "87.7%"}
{"Compound": "C#Cc1n[nH]c2c(-c3cn(C(C)c4ccccn4)c(=O)[nH]c3=O)cc(F)cc12 (stereo not drawn)", "target": "Cyclin-dependent kinase 8, with cyclin C (CDK8, Homo sapiens, UniProt P49336)", "test": "enzyme activity, inhibitor", "setting": "1 µM", "measurement": "inhibition", "value": "6.2%"}
{"Compound": "OC[C@H]1CNCCN1C[C@@H]1CCCN1C[C@H](CC1CCCCC1)N1CCN(CCC23CC4CC(CC(C4)C2)C3)[C@H](Cc2ccc(O)cc2)C1", "target": "Oprd1", "test": "ligand displacement, radioligand", "setting": "0.5 µM, 2 h, pH 7.5, cell membranes", "measurement": "remaining binding", "value": "96.1%"}
{"Compound": "C#Cc1n[nH]c2c(-c3cn([C@@H](C)c4ccccc4)c(=O)[nH]c3=O)cc(F)cc12", "target": "MAP4K1", "test": "enzyme activity, inhibitor", "setting": "0.1 µM", "measurement": "inhibition", "value": "2.7%"}
